From PubChem BioAssay
The list is not random: actives were taken first. Their share in the collection is about 3.5%.
MrgX1 antagonist – blocks BAM8-22 activation of human MrgX1 receptor; AID 588676; B-score at 10 µM; MRGX1-HEK293 calcium flux, Fluo-4, BAM8-22 antagonism; hits give low values; actives 1.3% (n = 310,000);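 active means calcium-response B-score plate-corrected more than 3 library SD below zero, starting fluorescence within 5 deviations, no agonist response on first addition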;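 further: peak minus trough fluorescence over baseline after final BAM8-22 challenge near maximal dose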
Target sequence (Q96LB2 whole entry, looked up): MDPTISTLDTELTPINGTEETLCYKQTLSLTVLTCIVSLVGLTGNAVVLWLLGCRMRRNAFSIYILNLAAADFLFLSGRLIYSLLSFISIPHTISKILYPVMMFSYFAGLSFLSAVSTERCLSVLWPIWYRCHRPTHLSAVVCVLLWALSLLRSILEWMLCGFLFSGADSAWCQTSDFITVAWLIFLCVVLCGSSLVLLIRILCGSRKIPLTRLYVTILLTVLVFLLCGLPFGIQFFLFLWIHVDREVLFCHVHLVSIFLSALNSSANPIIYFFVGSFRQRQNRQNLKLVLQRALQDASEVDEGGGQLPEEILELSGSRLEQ
MrgX1 PAM – human MrgX1 positive allosteric modulation, primary screen; actives 0.63% (n = 310,000); B-score at 10 µM; MrgX1-HEK293, Fluo-4 calcium flux, FDSS; hits give high values;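 active means plate-corrected calcium response at least 3 library SD above typical, normal starting fluorescence, not activating the receptor alone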;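 further: compound read alongside a low EC10 to EC30 dose of BAM8-22 agonist; peak minus trough fluorescence over baseline measured at the second addition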
RGS4 pot – RGS4 potentiation or activation. B-score at 10 µM. actives 0.92% (n = 310,000). HEK293 M3R/inducible RGS4, carbachol calcium flux Fluo4; hits give low values;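 active means B-score of the integrated calcium signal more than 4 SD below the library mean, with starting fluorescence not abnormally high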;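 further: negative B-score means reduced calcium response which marks RGS4 activation or potentiation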
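System – HEK293 FlpIn-TREx cells, stable M3R, doxycycline-inducible RGS4 · Reagent – ECmax carbachol challenge · Times – compound preincubation 20 min at room temperature before agonist · Technique – Fluo4 fluorescence kinetic imaging of calcium · Measure – B score of integrated Fluo4 ratio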
RGS4 block – human RGS4 inhibition | P49798 | HEK293 M3R/RGS4 inducible, Fluo-4 calcium flux; hits give high values; triggered by carbachol at its EC20 | B-score at 10 µM | actives 0.45% (n = 310,000) | AID 463165;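 active means B-score, a plate-corrected calcium signal, over three deviations above library mean, with baseline fluorescence within five deviations of library mean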;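 further: RGS4 expression induced by doxycycline in cells with stable M3 receptor; B-score is computed from the integrated fluorescence ratio over baseline after carbachol; higher B-score means a larger calcium signal and so more RGS4 inhibition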
Target sequence (P49798 whole entry, looked up): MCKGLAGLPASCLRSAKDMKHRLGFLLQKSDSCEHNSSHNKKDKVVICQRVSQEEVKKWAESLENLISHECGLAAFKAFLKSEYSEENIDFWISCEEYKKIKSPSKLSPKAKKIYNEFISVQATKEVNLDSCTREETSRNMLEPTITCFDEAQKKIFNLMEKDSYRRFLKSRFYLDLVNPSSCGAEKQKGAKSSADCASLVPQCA
MrgX1 ag – activates human MrgX1 receptor signaling. MrgX1-HEK293 cells, Fluo-4 calcium fluorescence, agonist mode; hits give high values. actives 0.44% (n = 310,000). B-score at 10 µM;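 active means calcium response B-score plate-corrected fluorescence ratio at least 3 library SD, with starting fluorescence B-score inside 5 SD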
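System – MrgX1-expressing HEK293 cells · Incubation – cells plated overnight, dye loaded 0.5 h 37 °C, 0.5 h room temperature · Technique – kinetic Fluo-4 NW fluorescence of intracellular calcium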
MrgX1 PAM conf – human MrgX1 positive allosteric modulation, re-confirmation; MrgX1-HEK293, Fluo-4 calcium fluorescence, FDSS; activation (ratio percentage), % at 10 µM; AID 602413; shares compounds with MrgX1 PAM; actives 13% (n = 1,200);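 active means ratio at least 3 SD above the weak peptide control, stable starting fluorescence, no direct agonism earlier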;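 further: compound followed by low BAM8-22 agonist challenge near EC20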
HEK293 Ca flux – counter-screen for MrgX1 antagonists: effect in parental HEK293 cells | shares compounds with MrgX1 antagonist | Fluo-4 calcium fluorescence, FDSS | fluorescence ratio F(max-min)/F0 at 10 µM | actives 2% (n = 4,000);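 active means duplicate-averaged calcium fluorescence ratio at least three times the standard deviation of buffer wells, a nonspecific response in parental cells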
HEK293 Ca counter – activity in parental HEK293 cells without MrgX1; shares compounds with MrgX1 antagonist; parental HEK293 calcium flux, Fluo-4 fluorescence ratio; hits give high values; fluorescence ratio F(max-min)/F0 at 10 µM; actives 0.4% (n = 4,000);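 active means calcium fluorescence ratio, averaged over duplicates, at least 3 SD of the buffer-well ratio, meaning a nonspecific response in receptor-free cells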;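 further: untransfected parental HEK293 lacking MrgX1 used as counterscreen for MrgX1 allosteric activators; fluorescence change taken during the second addition on a kinetic imager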
HEK293 Ca cntr2 – counter-screen for MrgX1 activators: effect in parental HEK293 cells. shares compounds with MrgX1 antagonist. Fluo-4 calcium fluorescence (FDSS); hits give high values. fluorescence ratio F(max-min)/F0 at 10 µM. actives 8.7% (n = 4,000). AID 624115;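 active means calcium fluorescence ratio at least three times the spread of buffer wells, meaning a non-specific response in parental cells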
An asterisk follows results filed as active; i = inactive; . = no result shown.

SMILES | MrgX1 antagonist | MrgX1 PAM | RGS4 pot | RGS4 block | MrgX1 ag | MrgX1 PAM conf | HEK293 Ca flux | HEK293 Ca counter | HEK293 Ca cntr2
Cc1ccc(NC(=O)c2ccccc2O)cc1 | i | 11* | i | i | i | i | i | i | i
CCOP(=O)(OCC)c1nc(-c2ccc(Br)cc2)oc1N1CCCCC1 | i | i | i | i | i | . | . | . | .
CC1CCN(C(=O)CSc2ccc(-c3cccc([N+](=O)[O-])c3)nn2)CC1 | i | i | i | i | i | . | . | . | .
C/C(=N\NC(=O)Cn1nc(C)cc1C)c1ccc([N+](=O)[O-])cc1 | i | i | i | i | i | . | . | . | .
CCOc1ccccc1NC(=O)CCNS(=O)(=O)c1cccc2nonc12 | i | i | i | i | i | . | . | . | .
Cc1cc2oc(=O)cc(CN3CCCCC3)c2cc1O | i | i | i | i | i | . | . | . | .
O=C(Cc1ccc(Br)cc1)N(Cc1ccccc1)c1ccccn1 | i | 7.29* | i | i | i | i | i | i | i
COc1ccc(CCNC(=O)c2cc(=O)c3cc(C)ccc3o2)cc1OC | i | i | i | i | i | . | . | . | .
COc1ccc(OC)c(-c2csc(NC(=O)Cc3cccs3)n2)c1 | i | 7.24* | i | i | i | i | i | i | i
NC(=O)c1oc2ccccc2c1NC(=O)CN1CCCCC1 | i | 9.07* | i | i | i | 9.3%* | i | i | i
Cc1cccc(NC(=O)c2ccc3c(Cl)c4c(nc3c2)CCCC4)n1 | i | 20.1* | i | i | i | i | i | i | i
O=C(Nc1nnc(SCC(=O)N2CCCCC2)s1)c1ccc(F)cc1F | i | 6.78* | i | i | i | i | i | i | i
CCc1nc2ccccc2n1CCc1ccccc1 | i | i | i | i | i | . | . | . | .
COc1ccc(CCN2CC(C(=O)NCCc3cn[nH]c3)CCC2=O)cc1 (stereo not drawn) | i | i | i | i | i | . | . | . | .
CCCNC(=O)/C(=C/c1cn(S(=O)(=O)N(C)C)c2ccccc12)NC(=O)c1ccc(OC)cc1 | i | 35.8* | i | i | i | 15.1%* | i | i | i
COCC1CCCN(Cc2nc(C(c3ccccc3)c3ccccc3)no2)C1 (stereo not drawn) | i | 13.9* | i | i | i | 10.3%* | i | i | i
Cc1cccc(S(=O)(=O)Nc2cccc3c2C(=O)c2ccccc2-3)c1 | i | 14.9* | i | i | i | i | i | i | 46.8*
CC1=CC(C)C(/C=N/N=C(N)N)C(C)C1 (stereo not drawn) | i | 24.2* | i | i | i | i | i | i | i
O=C(c1ccc(N2CCN(C(=O)c3ccc(F)cc3F)CC2)cc1)c1cccc(F)c1 | i | i | i | i | i | . | . | . | .
Cc1ccc(OC(C)C(=O)Nc2ccc(S(=O)(=O)Nc3nccs3)cc2)cc1 (stereo not drawn) | i | i | i | i | i | . | . | . | .
CN(C)C(=O)c1cn(-c2ccccc2)nc1-c1cc2ccccc2o1 | i | 8.05* | i | i | i | i | i | i | i
COCCN1C(=O)/C(=C/c2ccc(N3CCCC3)cc2C)SC1=S | i | 19.4* | i | i | i | i | 0.126* | i | 48*
Cc1ccc2nc3n(c2c1)CCCN3 | i | i | i | i | i | . | . | . | .
Cc1nnc(SCC(=O)c2cc(C)n(-c3ccc4c(c3)OCO4)c2C)s1 | i | 16* | i | i | i | i | i | i | i
Cc1ccc(S(=O)(=O)NC(C)C(=O)NC(C)c2cccs2)cc1 (stereo not drawn) | i | i | i | i | i | . | . | . | .
SMILES | MrgX1 antagonist | MrgX1 PAM | RGS4 pot | RGS4 block | MrgX1 ag | MrgX1 PAM conf | HEK293 Ca flux | HEK293 Ca counter | HEK293 Ca cntr2
O=C(Nc1nnc(SCC(=O)N2CCCCC2)s1)c1cccs1 | i | 7.07* | i | i | i | i | i | i | i
Cc1nc(Oc2ccccc2)c2oc3ccccc3c2n1 | i | 34.1* | i | i | i | 24.9%* | i | i | i
O=C(Nc1ccccc1Br)c1cc[n+]([O-])cc1 | i | i | i | i | i | . | . | . | .
c1ccc(Sc2ncnc3c2oc2ccccc23)cc1 | i | 12.2* | i | i | i | 21.8%* | i | i | i
CC1CCCCC1Nc1nc2ccc(Cl)cc2n2cnnc12 (stereo not drawn) | i | 9.19* | i | i | i | i | i | i | i
O=C(NC1CCSc2ccccc21)c1ccc(C(F)(F)F)cc1 (stereo not drawn) | i | i | i | i | i | . | . | . | .
COC(=O)CN1CCN(C(=O)c2ccco2)CC1 | i | i | i | i | i | . | . | . | .
C/C(=N\NC(=O)c1cccc([N+](=O)[O-])c1)c1ccncc1 | i | i | i | i | i | . | . | . | .
O=S(=O)(c1ccccc1)N1CCN(c2ncnc3scc(-c4ccccc4)c23)CC1 | i | i | i | i | i | . | . | . | .
Clc1ccccc1C1Nc2cccc3cccc(c23)N1 | i | i | i | i | i | . | . | . | .
CC(O)(CS(=O)(=O)Cc1ccccc1)C(=O)Nc1ccc(C(F)(F)F)cc1 (stereo not drawn) | i | i | i | i | i | . | . | . | .
NC(=S)N/N=C/c1ccc2cccc(OCc3ccccc3)c2n1 | i | i | i | i | i | . | . | . | .
Cc1ccc2c(CNCc3ccccc3)cc(=O)oc2c1 | i | i | i | i | i | . | . | . | .
COc1cc(Cl)c(CN2CCC(CO)(CCOc3ccccc3)CC2)cc1OC | i | i | i | i | i | . | . | . | .
COc1ccc(/C=C2/C(=N)N3C(=NC2=O)Sc2cc(S(C)(=O)=O)ccc23)cc1OC | i | 37.1* | i | i | i | 17.4%* | i | i | i
Cc1ccccc1NC(=O)CCNS(=O)(=O)c1cccc2nsnc12 | i | i | i | i | i | . | . | . | .
